# Runt-SMMHC FRET: inhibitors of human RUNX1 Runt domain binding to CBFb-SMMHC. 220,000 compounds, 0.74% hits. Cerulean-Runt/Venus-CBFb-SMMHC FRET ratio 530/480, 1 h. inhibition, % at 20 µM. Q01196+Q13951;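 active = mean inhibition across duplicate retests at 20 µM reaching about 50%, limit read from the data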;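 note: 0% = DMSO wells and 100% = wells with excess untagged CBFb-SMMHC; inhibitors lower the FRET ratio by blocking Runt binding to CBFb-SMMHC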
# Vif imaging: blocks HIV Vif function | HEK293T cells, Vif self-association by quenched fluorescence, imaging, 24 h | inhibition, % at 7.49 µM | 340,000 compounds, 0.35% hits | AID 602346; in the data active = inhibition above about 50%, passing the limit was not always enough; inconclusive = no clear call, values can overlap the other calls; inactive = below about 31%
# Runt-CBFb FRET: Runt domain-CBFb interaction inhibition; 220,000 compounds, 0.46% hits; Q01196+Q13951; inhibition, % at 20 µM; Cerulean-Runt/Venus-CBFb FRET ratio 530/480, 1 h; AID 1496;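 active = inhibition over about 50% at 20 µM in the single-dose screen, limit read from the data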;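 note: 0% = DMSO wells and 100% = excess unlabeled CBFb competitor control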
#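 Assay system: Cerulean-tagged RUNX1 Runt domain (FRET donor) fusion protein / Amount: 100 nM each of Venus-CBFb and Cerulean-Runt domain / Medium: Tris buffer pH 7.5 with salts and BSA / Also added: Venus-CBFb 100 nM / Schedule: 1 h complex formation plus 1 h compound treatment, room temperature / Signal: FRET fluorescence / Read-out: loss of energy transfer signal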
# Rce1 inh: inhibitors of yeast Ras-converting enzyme. Q03530. yeast membranes, quenched prenylated peptide cleavage fluorescence. calls only. 290,000 compounds, 0.27% hits;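 active = fall in fluorescence gain of 50% or more versus controls, with final raw signal at or below 3038400; inconclusive = same 50% fall but final raw signal above 3038400; inactive = fall in fluorescence gain under 50%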;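 note: plate controls were neutral control wells for no effect and wells lacking membranes for full effect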
# Target sequence (Q03530 whole entry, looked up): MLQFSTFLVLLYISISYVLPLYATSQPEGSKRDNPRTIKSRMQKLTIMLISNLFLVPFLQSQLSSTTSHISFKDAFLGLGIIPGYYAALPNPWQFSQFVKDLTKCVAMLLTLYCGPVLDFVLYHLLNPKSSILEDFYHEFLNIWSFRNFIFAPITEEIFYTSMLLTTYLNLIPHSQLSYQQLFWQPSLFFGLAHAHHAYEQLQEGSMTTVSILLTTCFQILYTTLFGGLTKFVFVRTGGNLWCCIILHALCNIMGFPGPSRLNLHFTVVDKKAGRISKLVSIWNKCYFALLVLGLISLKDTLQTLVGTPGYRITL
# RanGTP-Impb inh: inhibitors of RanGTP-importin-beta interaction, primary screen, biochemical, FRET, CFP-Ran, YFP-importin-beta, homogeneous. 300,000 compounds, 1.1% hits. cell-free CFP-Ran/YFP-importin-beta FRET ratio. inhibition, % (no concentration beside the values);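 active = more than half of the replicate wells show a fall in the fluorescence ratio signal beyond about 16%, limit read from the data, passing the limit was not always enough; inconclusive = exactly half of the replicate wells pass the set limit; inactive = fewer than half of replicates pass the limit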;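 note: 0% = DMSO wells and 100% = Ran loaded with GDP instead of GTP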
# YIC counter: counter-screen for RanGTP-importin-beta inhibitors: YIC FRET probe; Purified YIC probe, intramolecular FRET ratio YFP/CFP; IC50, µM; shares compounds with RanGTP-Impb inh; AID 435026; 1,000 compounds, 40% hits;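 active = fitted half-maximal inhibitory concentration no more than tenfold above the top dose tested; inconclusive = flat fit with 30 to 70% activity, or poor fit; inactive = half-maximal concentration beyond tenfold above the top dose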
# The depositor's hits bear a star; i = inactive; ? = inconclusive; · = no result given; + = active, no number. Rows were chosen to be rich in hits. Some 1.7% of all compounds tested hit in one or more screens of this group.
SMILES,Runt-SMMHC FRET,Vif imaging,Runt-CBFb FRET,Rce1 inh,RanGTP-Impb inh,YIC counter
CN(C)/C=C1\NC(=S)N(c2ccc(Cl)cc2)C1=O,0,1,3,·,3,·
CC#CC(=O)N1CCC(C(=O)Nc2ccc(Oc3ccccc3)nc2)CC1,·,-17,·,i,18*,>50
Cc1sc(NC(=O)c2ccccc2)c(C#N)c1-c1ccccc1,2,-4,2,i,39*,>50
O=C(NCCN1CCOCC1)C1CC(=O)N(c2cccc(C(F)(F)F)c2)C1 (stereo unspecified),·,-2,·,·,·,·
CN(Cc1cnc2nc(N)nc(N)c2n1)c1ccc(C(=O)N[C@@H](CCC(=O)O)C(=O)O)cc1,·,-3,·,i,23*,>50
COCCCn1c(=N)c(C(=O)NCc2ccc3c(c2)OCO3)cc2c(=O)n3ccccc3nc21,172*,8,79*,i,36*,25*
Cn1c(SCc2cccc([N+](=O)[O-])c2)nc2c(c1=O)SCC2,-1,-13,0,i,16*,>50
COc1cccc(CN2CCNC(=O)C2CC(=O)N(C)C2CCOCC2)c1 (stereo unspecified),·,-4,·,i,3,·
CC(=O)Nc1cccc(C(=O)N/N=C/c2ccc(F)cc2)c1,0,4,-2,i,22*,>50
Cn1c(=O)cc(OCCCC(=O)NCc2ccccn2)c2ccccc21,0,9,-6,i,23*,>50
Cc1ccc2[nH]c3c(c2c1)CN(C(=O)CN1CCN(C(=O)c2ccco2)CC1)CC3,-33,·,-46,i,-43,·
COc1cc(CN2CCNC(=O)C2CC(=O)NCCCC2CCCC2)cc(OC)c1 (stereo unspecified),·,3,·,i,-1,·
O=c1c2ccccc2[nH]c2ccccc12,83*,-9,120*,·,19*,49*
C=CCc1cccc(/C=N/NC(=O)c2ccccc2Br)c1O,-2,3,0,i,-1,·
C[C@H](O)[C@@H]1C(=O)N2CCc3c([nH]c4ccccc34)[C@@H]2C[C@@H]1N(C)C(=O)NC1CCCCC1,·,-4,·,·,·,·
COC(C[C@H](O)C[C@@H](O)[C@H](C)OCc1ccccc1)OC,-2,-3,1,i,3,·
COc1ccccc1N1CCN(C(=O)/C=C/c2ccc(C)cc2)CC1,-3,5,-4,i,20*,>50
Cc1ccccc1/C=N/Nc1ccnc2cc(Cl)ccc12,-34,0,-23,i,23*,>50
COc1ccc(C(=O)/C=C(\C)NCc2ccc3c(c2)OCO3)cc1,-3,14,-2,i,24*,>50
CCc1cc(=O)oc2c(CN3CCN(C)CC3)c(O)c(Cl)cc12,91*,0,100*,i,32*,33*
Cc1cccc(NC(=O)c2nc[nH]c2C(=O)NC[C@H](C)O)c1,·,-1,·,·,·,·
CCN(/N=C/C=C/c1ccccc1)c1cc(=O)n(C)c(=O)[nH]1,1,5,1,i,27*,>50
Cc1cc(C(=O)NNC(=O)CN2C(=O)NC(C)(c3ccccc3)C2=O)c(C)o1 (stereo unspecified),·,4,·,i,·,·
CCOC(=O)CNC(=O)C1CCCN(c2ncccn2)C1 (stereo unspecified),-1,-1,0,i,21*,>50
C/C(=N\NC(=S)NCc1ccccc1)c1cccc(Br)c1,-4,-5,0,i,46*,>50
SMILES,Runt-SMMHC FRET,Vif imaging,Runt-CBFb FRET,Rce1 inh,RanGTP-Impb inh,YIC counter
CC1(C(=O)Nc2ccc3c(c2)OCCO3)CCN1C(=O)c1cccc(F)c1 (stereo unspecified),·,6,·,·,·,·
C=C(C)CNC(=S)Nc1cccc(N)n1,6,5,12,i,2,·
Cc1ccc(Cl)cc1-n1c(=O)cc(N2CC(C)OC(C)C2)[nH]c1=O (stereo unspecified),-6,·,0,i,56*,>50
Cc1ccc(S(=O)(=O)O/N=C2\CCCc3ccccc32)cc1,-1,·,1,i,7,·
O=C1C2CC=C(Cl)CC2C(=O)N1c1ncn[nH]1 (stereo unspecified),-5,-1,-3,i,2,·
CN(C)Cc1cc(C(C)(C)C)cc(C(C)(C)C)c1O,-1,-1,-1,i,2,·
CCOc1ccc(OCc2ccc(C(=O)N(CC)CC)cc2)cc1,-3,-7,-3,i,21*,>50
Cc1nnc(SCC(=O)Nc2sc3c(c2C(=O)c2ccccc2)CCCC3)s1,-3,13,-1,i,10,·
O=c1c(Cl)c(Cl)cnn1Cc1nnc(-c2ccccc2Br)o1,-2,16,-2,·,-1,·
N#C/C(=C/c1ccc(N2CCCCCC2)o1)c1cccc(F)c1,25,-4,11,i,?,·
CCN1C(=O)C2(C(C#N)=C(N)Oc3n[nH]c(C(C)C)c32)c2ccccc21 (stereo unspecified),-12,22,1,i,26*,>50
O=C(NCc1cc([N+](=O)[O-])ccc1O)c1cc(-c2ccncc2)nc2ccccc12,·,-5,·,i,0,·
Cc1nc2nc(CCNS(=O)(=O)c3ccc(Cl)cc3)cn2nc1C,·,1,·,i,18*,32*
CCOCCCn1c(=N)c(C(=O)NCc2ccc3c(c2)OCO3)cc2c(=O)n3cccc(C)c3nc21,163*,·,60*,i,29*,18*
COc1cc2ccc(CC(N)=O)cc2cc1OC,·,-1,·,·,·,·
CCc1c(C)c2cc(Cl)c(O)c(CN(CC)CC)c2oc1=O,65*,·,95*,?,26*,27*
O=C1/C(=C/c2ccccc2Cl)SC(=S)N1CCC(=O)N1CCCCC1CCO (stereo unspecified),·,-3,·,i,4,·
Cc1ccc(N2C(=O)C3Sc4[nH]c(=O)sc4C(c4ccccc4)C3C2=O)cc1 (stereo unspecified),1,0,1,·,·,·
CCN(CC)Cc1c(O)c(Cl)cc2c3c(c(=O)oc12)CCCC3,70,-5,107*,i,48*,23*
CCCCn1c(N)c(N(CC(C)C)C(=O)CCNC(=O)c2ccc(Cl)cc2)c(=O)[nH]c1=O,·,6,·,i,4,·
CCn1c(C(=O)Nc2ccsc2C(=O)OC)cc2sc(Cl)cc21,8,-2,-3,i,20*,47*
Cc1ccc2nc(N3CCN(C(=O)c4ccccc4F)CC3)c(C#N)cc2c1,·,0,·,·,·,·
Cc1ccc(S(=O)(=O)N2CCC(C(=O)N3CCCC3C(=O)N[C@@H](CC(C)C)C(=O)NCC(N)=O)CC2)cc1 (stereo partly specified),·,9,·,i,3,·
Cc1ccc(S(=O)(=O)CC(=O)N(CCCN(C)C)c2nc3ccc(C)cc3s2)cc1,·,·,·,i,21*,>50
COC(=O)C1=CN(Cc2ccc(OC)c(OC)c2)C=C(C(=O)OC)C1c1ccccc1F,·,-10,·,i,28*,11*
C=CCn1c(O)c(N=NC(=S)Nc2ccccc2F)c2cc(S(=O)(=O)N3CCOCC3)ccc21,-7,-21,0,i,18*,>50
COC(=O)c1cccnc1NC(=S)NNC(=O)c1ccccc1,0,0,3,i,27*,>50
CN(C)C=NC(=O)c1cc(C(=O)c2ccc(C(C)(C)C)cc2)c[nH]1,2,-3,0,·,27*,>50
N#C/C(=C/c1cn(CC(=O)O)c2ccccc12)C(=O)NCc1ccccc1,4,-2,4,i,23*,>50

# Screens deposited in PubChem BioAssay by several laboratories.
